Reference: ChEMBL document CHEMBL1135707, “Identification of potent and selective mechanism-based inhibitors of the cysteine protease cruzain using solid-phase parallel synthesis” (J Med Chem, 2002)
Converted amounts (≈) assume the structure as drawn.

Columns and labels:
[1] = target: Cruzipain (Trypanosoma cruzi, UniProt P25779); assay: Inhibitory activity against cruzain, the major cysteine protease found in Trypanosoma cruzi
Outline: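 Enzyme and inhibitor (in DMSO) preincubated 5 min before substrate addition. Read at ex 355/em 450 nm at four time points in the linear region. Activity taken against no-inhibitor controls, run in duplicate. Ki obtained from Williams–Morrison tight-binding fit.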

[2] = target: Procathepsin L (Homo sapiens, UniProt P07711); assay: Inhibitory activity against human Cathepsin L
Outline: (§1)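 Buffer was 0.25 M sodium acetate pH 5.5 with 2 mM EDTA, 0.015% Brij-35 and 1 mM DTT. 5 min enzyme–inhibitor preincubation, ex 355/em 450 nm, duplicate wells. Ki obtained from Williams–Morrison fit.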

[3] = target: Cathepsin B (Homo sapiens, UniProt P07858); assay: Inhibitory activity against human Cathepsin B; outline: as §1
[4] = Aqueous solubility using UV analysis; type: physicochemical
Outline: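 Solubility measured by an outside lab after 2 h preincubation of inhibitor in pH 7.4 aqueous buffer at 37 °C. Quantitated by UV absorbance at 211 nm.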

Chain of Cruzipain (P25779 whole entry): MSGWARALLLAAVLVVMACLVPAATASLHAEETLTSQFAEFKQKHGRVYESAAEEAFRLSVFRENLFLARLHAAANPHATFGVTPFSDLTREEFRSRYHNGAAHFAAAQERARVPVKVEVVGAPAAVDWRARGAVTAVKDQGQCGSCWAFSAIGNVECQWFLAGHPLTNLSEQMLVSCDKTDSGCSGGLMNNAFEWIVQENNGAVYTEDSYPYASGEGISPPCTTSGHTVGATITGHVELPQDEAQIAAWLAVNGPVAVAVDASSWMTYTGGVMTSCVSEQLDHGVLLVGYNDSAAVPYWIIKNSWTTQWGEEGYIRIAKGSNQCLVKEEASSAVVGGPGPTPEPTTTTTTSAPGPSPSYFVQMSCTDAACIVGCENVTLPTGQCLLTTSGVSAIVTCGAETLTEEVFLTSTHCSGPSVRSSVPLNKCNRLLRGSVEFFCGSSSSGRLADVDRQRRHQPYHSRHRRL
Chain of Procathepsin L (P07711 whole entry): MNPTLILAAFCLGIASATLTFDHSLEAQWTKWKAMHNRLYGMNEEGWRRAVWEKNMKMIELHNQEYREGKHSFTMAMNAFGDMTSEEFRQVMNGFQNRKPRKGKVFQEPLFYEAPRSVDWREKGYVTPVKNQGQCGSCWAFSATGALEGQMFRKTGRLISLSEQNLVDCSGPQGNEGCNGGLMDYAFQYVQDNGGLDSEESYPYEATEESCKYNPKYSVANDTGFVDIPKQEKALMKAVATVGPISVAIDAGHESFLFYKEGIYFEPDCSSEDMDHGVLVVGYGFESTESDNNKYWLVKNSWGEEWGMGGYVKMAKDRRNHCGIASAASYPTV

SMILES | Ki [1] | Ki [2] | Ki [3] | solubility [4]
CC(C)CCSCC(=O)[C@H](Cc1ccccc1)NC(=O)[C@H](Cc1ccccc1)NC(=O)OCc1ccccc1 | 30.1 nM |  |  | 
CCOC(=O)CCSCC(=O)[C@H](Cc1ccccc1)NC(=O)[C@H](CC(C)C)NC(=O)N1CCOCC1 | 69.6 nM |  |  | 
CCOC(=O)CCSCC(=O)[C@H](Cc1ccccc1)NC(=O)[C@H](Cc1ccccc1)NC(=O)OCc1ccccn1 | 30.4 nM |  |  | 
O=C(N[C@@H](Cc1ccccc1)C(=O)N[C@@H](Cc1ccccc1)C(=O)CSC1CCCC1)OCc1ccccc1 | 34.3 nM |  |  | 
CC(C)C[C@H](NC(=O)N1CCOCC1)C(=O)N[C@@H](Cc1ccccc1)C(=O)CSCCCc1ccccc1 | 131 nM |  |  | 
CCOC(=O)C(C)SCC(=O)[C@H](Cc1ccccc1)NC(=O)[C@H](Cc1ccccc1)NC(=O)OCc1ccccc1 (some centres undefined) | 37 nM |  |  | 
CC(C)C[C@H](NC(=O)N1CCOCC1)C(=O)N[C@@H](Cc1ccccc1)C(=O)CSC(C)(C)C | 59.7 nM |  |  | 
CCOC(=O)CCSCC(=O)[C@H](Cc1ccccc1)NC(=O)[C@H](Cc1ccccc1)NC(=O)N1CCOCC1 | 59.1 nM |  |  | 
CCOC(=O)CCSCC(=O)[C@H](Cc1ccccc1)NC(=O)[C@H](Cc1ccccc1)NC(=O)OCc1cccnc1 | 22.7 nM |  |  | 
CC(C)(C)SCC(=O)[C@H](Cc1ccccc1)NC(=O)[C@H](Cc1ccccc1)NC(=O)N1CCOCC1 | 54.6 nM |  |  | 
COc1ccc(CSCC(=O)[C@H](Cc2ccccc2)NC(=O)[C@H](Cc2ccccc2)NC(=O)OCc2ccccc2)cc1 | 32.4 nM |  |  | 
O=C(N[C@@H](Cc1ccccc1)C(=O)N[C@@H](Cc1ccccc1)C(=O)CSCc1ccccc1)OCc1ccccc1 | 44 nM |  |  | 
CCOC(=O)CSCC(=O)[C@H](Cc1ccccc1)NC(=O)[C@H](Cc1ccccc1)NC(=O)OCc1ccccc1 | 31.2 nM |  |  | 
O=C(CSCCCc1ccccc1)[C@H](Cc1ccccc1)NC(=O)[C@H](Cc1ccccc1)NC(=O)N1CCOCC1 | 216 nM |  |  | 
O=C(N[C@@H](Cc1ccccc1)C(=O)N[C@@H](Cc1ccccc1)C(=O)CSCc1ccc(Cl)cc1)OCc1ccccc1 | 82.7 nM |  |  | 
CC(=O)NCCSCC(=O)[C@H](Cc1ccccc1)NC(=O)[C@H](Cc1ccccc1)NC(=O)OCc1ccccc1 | 34.3 nM |  |  | 

The next compounds have a lower Ki [1] than those just listed; values first:

Ki [1] | Ki [2] | Ki [3] | solubility [4] | SMILES
4.2 nM |  |  |  | O=C(N[C@@H](Cc1ccccc1)C(=O)N[C@@H](Cc1ccccc1)C(=O)CSCCc1ccccc1)OCc1ccccc1
2 nM | 2.8 nM | 45.4 nM |  | O=C(N[C@@H](Cc1ccccc1)C(=O)N[C@@H](Cc1ccccc1)C(=O)CSCCCc1ccccc1)OCc1ccccc1
5.5 nM |  |  |  | O=C(N[C@@H](Cc1ccccc1)C(=O)N[C@@H](Cc1ccccc1)C(=O)CSCCCc1ccccc1)OCc1cccnc1
4.6 nM |  |  | 288 µM (≈ 154 µg/mL) | CC(C)(C)SCC(=O)[C@H](Cc1ccccc1)NC(=O)[C@H](Cc1ccccc1)NC(=O)OCc1cccnc1
1.3 nM | 7.9 nM | 112 nM |  | CC(C)C[C@H](NC(=O)OCc1ccccc1)C(=O)N[C@@H](Cc1ccccc1)C(=O)CSC(C)(C)C
1.4 nM | 9.6 nM | 600 nM |  | CC(C)(C)SCC(=O)[C@H](CCc1ccccc1)NC(=O)[C@H](Cc1ccccc1)NC(=O)OCc1cccnc1
5.8 nM |  |  |  | CCC(C)SCC(=O)[C@H](Cc1ccccc1)NC(=O)[C@H](Cc1ccccc1)NC(=O)OCc1ccccc1 (some centres undefined)
7.5 nM |  |  |  | O=C(N[C@@H](Cc1ccccc1)C(=O)N[C@@H](Cc1ccccc1)C(=O)CSC1CCCCC1)OCc1ccccc1
5 nM |  |  |  | CC(C)(C)CC(C)(CC(C)(C)C)SCC(=O)[C@H](Cc1ccccc1)NC(=O)[C@H](Cc1ccccc1)NC(=O)OCc1ccccc1
2.5 nM | 1.7 nM | 45 nM | 70 µM (≈ 37.3 µg/mL) | CC(C)(C)SCC(=O)[C@H](Cc1ccccc1)NC(=O)[C@H](Cc1ccccc1)NC(=O)OCc1ccccc1
8 nM |  |  |  | CCOC(=O)CCSCC(=O)[C@H](Cc1ccccc1)NC(=O)[C@H](CC(C)C)NC(=O)OCc1ccccc1
2.9 nM | 1.5 nM | 42.7 nM |  | CCOC(=O)CCSCC(=O)[C@H](Cc1ccccc1)NC(=O)[C@H](Cc1ccccc1)NC(=O)OCc1ccccc1
1 nM | 4.7 nM | 136 nM |  | CC(C)C[C@H](NC(=O)OCc1ccccc1)C(=O)N[C@@H](Cc1ccccc1)C(=O)CSCCCc1ccccc1
4.6 nM |  |  |  | CC(C)SCC(=O)[C@H](Cc1ccccc1)NC(=O)[C@H](Cc1ccccc1)NC(=O)OCc1ccccc1
7.8 nM |  |  |  | CC(C)C[C@H](NC(=O)OCc1ccccc1)C(=O)N[C@@H](Cc1ccccc1)C(=O)CSC(C)C
1.1 nM | 144 nM | 1700 nM |  | CC(C)C[C@H](NC(=O)OCc1cccnc1)C(=O)N[C@@H](CCc1ccccc1)C(=O)CSCCCc1ccccc1
22 nM |  |  |  | CC(C)(C)c1ccc(CSCC(=O)[C@H](Cc2ccccc2)NC(=O)[C@H](Cc2ccccc2)NC(=O)OCc2ccccc2)cc1
10.4 nM |  |  |  | CC(C)(C)CC(C)(C)SCC(=O)[C@H](Cc1ccccc1)NC(=O)[C@H](Cc1ccccc1)NC(=O)OCc1ccccc1
13.8 nM |  |  |  | CC(C)C[C@H](NC(=O)OCc1ccccn1)C(=O)N[C@@H](Cc1ccccc1)C(=O)CSC(C)(C)C
4.8 nM |  |  | 378 µM (≈ 189 µg/mL) | CC(C)C[C@H](NC(=O)OCc1cccnc1)C(=O)N[C@@H](Cc1ccccc1)C(=O)CSC(C)(C)C
15 nM |  |  |  | CNC(=O)CSCC(=O)[C@H](Cc1ccccc1)NC(=O)[C@H](Cc1ccccc1)NC(=O)OCc1ccccc1
2 nM | 44 nM | 1300 nM |  | CC(C)C[C@H](NC(=O)OCc1cccnc1)C(=O)N[C@@H](CCc1ccccc1)C(=O)CSC(C)(C)C
14.1 nM | 28.8 nM | 4800 nM |  | CC(C)C[C@H](NC(=O)OCc1ccncc1)C(=O)N[C@@H](Cc1ccccc1)C(=O)CSC(C)(C)C
5.4 nM |  |  |  | O=C(N[C@@H](Cc1ccccc1)C(=O)N[C@@H](CCc1ccccc1)C(=O)CSCCCc1ccccc1)OCc1cccnc1 (stereo in doubt; 16d)
0.9 nM | 28.8 nM | 700 nM |  | O=C(N[C@@H](Cc1ccccc1)C(=O)N[C@@H](CCc1ccccc1)C(=O)CSCCCc1ccccc1)OCc1cccnc1 (stereo in doubt; 16e)
